What was measured:
[1] = Mean residence time (infinity) in ICR mouse at 1 mg/kg, ip by LC-MS/MS analysis; type: ADME, organism-based; parameters: dose 1 mg/kg, route intraperitoneal; settings: in vivo
Outline: (§1)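 Male ICR mice (5–6 weeks, 20–25 g), single doses of 1, 5 or 15 mg/kg in 10% DMSO/PEG300, given iv by tail vein, ip, or orally by gavage. Three to four mice per time point, euthanized under isoflurane, blood drawn from posterior vena cava. Plasma protein precipitated with acetonitrile containing internal standard, then LC-MS/MS (MRM m/z 388.2→192). Noncompartmental analysis of mean concentration-time data, AUCinf by trapezoidal rule with extrapolation, CL = dose/AUCinf, Cmax read from the curve. F = (AUCnon-iv × dose iv)/(AUCiv × dose non-iv). n = 3 per dose group.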

[2] = Retention time of the compound at 0.5 uM by LC-MS/MS analysis; type: physicochemical
Outline: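 After a 2 h incubation at 37°C with liver microsomes (1 mg/ml protein, 3 mM NADPH, 0.5 μM substrate, pH 7.4 phosphate buffer), samples were quenched with acetonitrile and centrifuged. Supernatant separated on a C18 column (15 min run, linear gradient 100% A to 100% B over 7 min) with LC-MS/MS ion trap detection.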

[3] = Clearance in ICR mouse at 15 mg/kg, iv by LC-MS/MS analysis; type: ADME, organism-based; parameters: dose 15 mg/kg, route intravenous; settings: in vivo; outline: as §1
[4] = Terminal half life in ICR mouse at 15 mg/kg, ip by LC-MS/MS analysis; type: ADME, organism-based; parameters: dose 15 mg/kg, route intraperitoneal; settings: in vivo, read-out: beta t1/2 (converted)
Outline: (§2)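 Male ICR mice (20–25 g) given the compound intraperitoneally or by gavage in 10% DMSO/PEG300. Three to four mice were sacrificed per time point and plasma collected from the vena cava. Plasma was precipitated with acetonitrile containing internal standard and analysed by LC-MS/MS. Noncompartmental analysis of mean concentration-time data: terminal t1/2 = ln2/λz; Tmax by inspection; n = 3/dose group.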

[5] = Volume of distribution at steady state in ICR mouse at 1 mg/kg, iv by LC-MS/MS analysis; type: ADME, organism-based; parameters: dose 1 mg/kg, route intravenous; settings: in vivo, read-out: Vdss
Outline: (§3)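 Tail-vein injection in male ICR mice (5–6 weeks), vehicle 10% DMSO in PEG300. Serial terminal sampling of 3–4 mice per time point, with posterior vena cava blood. Plasma was acetonitrile-precipitated and measured by LC-MS/MS. Noncompartmental analysis of mean data: t1/2 = ln2/λz, CL = dose/AUC_inf, Vd_ss = CL × MRT_inf; n = 3/dose group.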

[6] = Drug level in monkey liver microsomes assessed as compound retention time treated with 0.5 uM I-387 after 2 hrs by LC-MS/MS analysis; type: ADME, Macaca mulatta; settings: rhesus monkey
Outline: (§4)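 Pooled liver microsomes (1 mg/ml protein) incubated with 0.5 µM substrate and 3 mM NADPH in 65 mM potassium phosphate, pH 7.4, 1% methanol, at 37°C for 2 h. Stopped with ice-cold acetonitrile containing internal standard, centrifuged. Supernatant analysed by LC-MS/MS on a C18 column, 15-min gradient, with product ion scans for metabolite identification.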

[7] = Mean residence time (infinity) in ICR mouse at 15 mg/kg, po via gavage by LC-MS/MS analysis; type: ADME, organism-based; parameters: dose 15 mg/kg, route oral; settings: in vivo; outline: as §1
[8] = Cmax in ICR mouse at 15 mg/kg, po via gavage by LC-MS/MS analysis; type: ADME, organism-based; parameters: dose 15 mg/kg, route oral; settings: in vivo; outline: as §1
Liver = experiment: Drug level in mouse liver microsomes assessed as compound retention time treated with 0.5 uM I-387 after 2 hrs by LC-MS/MS analysis; type: ADME; outline: as §4
[9] = Cmax in ICR mouse at 15 mg/kg, iv by LC-MS/MS analysis; type: ADME, organism-based; parameters: dose 15 mg/kg, route intravenous; settings: in vivo; outline: as §1
Liver microsome [10] = experiment: Drug level in rat liver microsomes assessed as compound retention time treated with 0.5 uM I-387 after 2 hrs by LC-MS/MS analysis; type: ADME; outline: as §4
[11] = Bioavailability in ICR mouse at 5 mg/kg, ip by LC-MS/MS analysis; type: ADME, organism-based; settings: in vivo; outline: as §1
[12] = Metabolic stability in monkey liver microsomes assessed as half life during phase 1 at 0.5 uM by LC-MS/MS analysis in presence of 3 mM NADPH and absence of UDPGA; type: ADME, Macaca mulatta; settings: rhesus monkey, read-out: alphat1/2
Outline: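 Pooled liver microsomes at 1 mg/ml protein with 3 mM NADPH, 0.5 μM substrate in 65 mM potassium phosphate pH 7.4, 1% methanol, 37°C. Incubations stopped at 10, 20, 30, 60 and 90 min with ice-cold acetonitrile plus internal standard, then LC-MS/MS of parent remaining relative to time 0. Half-life from a two-parameter single exponential decay fit; n = 2 to 3.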

[13] = Drug metabolism in monkey liver microsomes assessed as (3-(1H-indol-2-yl)phenyl)(3,4,5-trimethoxyphenyl)methanol formation at 0.5 uM after 2 hrs by LC-MS/MS analysis in presence of 3 mM NADPH; type: ADME, Macaca mulatta; settings: rhesus monkey; outline: as §4
[14] = Antitumor activity against human MESSA/DX5 cells xenografted in nu/nu mouse assessed as decrease in tumor growth at 10 mg/kg, ip 2 days per week for weeks; type: functional; settings: MES-SA/Dx5, ip, 48 h, route intraperitoneal
[15] = Bioavailability in ICR mouse at 15 mg/kg, ip by LC-MS/MS analysis; type: ADME, organism-based; settings: in vivo; outline: as §1
[16] = Mean residence time (infinity) in ICR mouse at 5 mg/kg, ip by LC-MS/MS analysis; type: ADME, organism-based; parameters: dose 5 mg/kg, route intraperitoneal; settings: in vivo; outline: as §1
Liver microsome [17] = experiment: Drug metabolism in rat liver microsomes assessed as (3-(1H-indol-2-yl)phenyl)(3,4,5-trimethoxyphenyl)methanol formation at 0.5 uM after 2 hrs by LC-MS/MS analysis in presence of 3 mM NADPH; type: ADME; outline: as §4
[18] = Terminal half life in ICR mouse at 5 mg/kg, ip by LC-MS/MS analysis; type: ADME, organism-based; parameters: dose 5 mg/kg, route intraperitoneal; settings: in vivo, read-out: beta t1/2 (converted); outline: as §2
[19] = Cmax in ICR mouse at 1 mg/kg, iv by LC-MS/MS analysis; type: ADME, organism-based; parameters: dose 1 mg/kg, route intravenous; settings: in vivo; outline: as §1
[20] = Terminal half life in ICR mouse at 15 mg/kg, iv by LC-MS/MS analysis; type: ADME, organism-based; parameters: dose 15 mg/kg, route intravenous; settings: in vivo, read-out: beta t1/2 (converted); outline: as §3
[21] = Cmax in ICR mouse at 5 mg/kg, iv by LC-MS/MS analysis; type: ADME, organism-based; parameters: dose 5 mg/kg, route intravenous; settings: in vivo; outline: as §1
Liver microsome [22] = experiment: Drug level in dog liver microsomes assessed as compound retention time treated with 0.5 uM I-387 after 2 hrs by LC-MS/MS analysis; type: ADME, Canis lupus familiaris; outline: as §4
[23] = Clearance in ICR mouse at 1 mg/kg, iv by LC-MS/MS analysis; type: ADME, organism-based; parameters: dose 1 mg/kg, route intravenous; settings: in vivo; outline: as §1
[24] = Tmax in ICR mouse at 5 mg/kg, ip by LC-MS/MS analysis; type: ADME, organism-based; parameters: dose 5 mg/kg, route intraperitoneal; settings: in vivo; outline: as §2
[25] = Volume of distribution at steady state in ICR mouse at 5 mg/kg, iv by LC-MS/MS analysis; type: ADME, organism-based; parameters: dose 5 mg/kg, route intravenous; settings: in vivo, read-out: Vdss; outline: as §3
[26] = Terminal half life in ICR mouse at 1 mg/kg, ip by LC-MS/MS analysis; type: ADME, organism-based; parameters: dose 1 mg/kg, route intraperitoneal; settings: in vivo, read-out: beta t1/2 (converted); outline: as §2

SMILES: COc1cc(C(=O)c2cccc(-c3cc4ccccc4[nH]3)c2)cc(OC)c1OC
- MRT inf [1]: 6.4 h
- Retention_time [2]: 11.3 min
- clearance [3]: 19 mL/min/kg
- half-life [4]: 8.3 h
- Vd [5]: 5.3 L/kg
- Retention_time [6]: 11.3 min
- MRT inf [7]: 8.9 h
- Cmax [8]: 260 ng/mL
- Retention_time (Liver): 11.3 min
- Cmax [9]: 7530 ng/mL
- Retention_time (Liver microsome [10]): 11.3 min
- bioavailability [11]: 95%
- half-life at 0.5 µM [12]: 0.25 h
- Drug metabolism [13]: metabolite_detected
- inhibition in vivo at 10 mg/kg [14]: 76%
- bioavailability [15]: 94%
- MRT inf [16]: 5.5 h
- Drug metabolism (Liver microsome [17]): metabolite_detected
- half-life [18]: 4.9 h
- Cmax [19]: 550 ng/mL
- half-life [20]: 8.9 h
- Cmax [21]: 2860 ng/mL
- Retention_time (Liver microsome [22]): 11.3 min
- clearance [23]: 27 mL/min/kg
- Tmax [24]: 5 min
- Vd [25]: 3.8 L/kg
- half-life [26]: 8 h

From ChEMBL document CHEMBL3526142, “Biotransformation of a novel antimitotic agent, I-387, by mouse, rat, dog, monkey, and human liver microsomes and in vivo pharmacokinetics in mice” (Drug Metab Dispos, 2011)
